The results in this text go back to ChEMBL document CHEMBL4622959, “Design, synthesis and biological evaluation of novel 6-phenyl-1,3a,4,10b-tetrahydro-2H-benzo[c]thiazolo[4,5-e]azepin-2-one derivatives as potential BRD4 inhibitors” (Bioorg Med Chem, 2020).

Assay [1] has as its target T1, Bromodomain-containing protein 4 (Homo sapiens, UniProt O60885). As to the kind of experiment: Displacement of APC-labeled biotinylated-avidin from […]-chelated recombinant human N-terminal GST-tagged BRD4 bromodomain 1 expressed in Escherichia coli preincubated for 15 mins followed by APC-labeled biotinylated-avidin addition and measured after 1 hr under dark condition by TR-FRET assay.

The test system of assay [2] is MV4-11. As to the kind of experiment: Antiproliferative activity against human MV4-11 cells assessed as reduction in cell viability incubated for 72 hrs by CCK-8 assay. The format is functional, cell-based. Conditions: MV4-11, 72 h. The essentials: (§1)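 Cells grown in IMDM with 10% FBS and 1% penicillin–streptomycin at 37 °C in a CO₂ incubator and harvested in log phase. Seeded at 10,000 cells per well in 100 μL medium, cultured 12 h, then given compounds at a range of concentrations for 72 h. CCK-8 added for 1–4 h, absorbance read at 450 nm. IC₅₀ calculated from the dose-response data.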
A general note: Tetrazolium assays rely on reduction of a dye to a coloured formazan, in cell work by metabolically active cells.

The next assay relates to HL-60. Briefly: Antiproliferative activity against human HL60 cells assessed as reduction in cell viability incubated for 72 hrs by CCK-8 assay. Format: functional, cell-based. Conditions: HL-60, 72 h. The method in brief:
as §1

In assay [3] the test system is MV4-11. Briefly: Induction of apoptosis in human MV4-11 cells assessed as necrotic cell at 0.5 uM after 12 hrs by Annexin V-FITC/propidium iodide staining-based flow cytometric analysis (reference value: 0.17 %). The format is functional. A general note: Flow cytometry measures light scatter and fluorescence of single cells or particles in a stream.
Assay [4] concerns MV4-11. As to the kind of experiment: Cell cycle arrest in human MV4-11 cells assessed as accumulation at G1 phase after 12 hrs by propidium iodide staining based flow cytometric analysis. The format is functional.
Assay [5] has as its system MV4-11. As to the kind of experiment: Induction of apoptosis in human MV4-11 cells after 12 hrs by Annexin V-FITC/propidium iodide staining-based flow cytometric analysis. The format is functional, cell-based.
Assay [6] has as its system MV4-11. Briefly: Induction of apoptosis in human MV4-11 cells assessed as late apoptotic cell at 0.5 uM after 12 hrs by Annexin V-FITC/propidium iodide staining-based flow cytometric analysis (reference value: 1.28 %). Format: functional.
Assay [7] has as its system MV4-11. Briefly: Induction of apoptosis in human MV4-11 cells assessed as live cell at 0.5 uM after 12 hrs by Annexin V-FITC/propidium iodide staining-based flow cytometric analysis (reference value: 97.99 %). The format is functional.
For assay [8], the system named is MV4-11. As to the kind of experiment: Induction of apoptosis in human MV4-11 cells assessed as early apoptotic cell at 0.5 uM after 12 hrs by Annexin V-FITC/propidium iodide staining-based flow cytometric analysis (reference value: 0.56 %). Format: functional.
In assay [9] the test system is MV4-11. As to the kind of experiment: Induction of apoptosis in human MV4-11 cells assessed as necrotic cell at 5 uM after 12 hrs by Annexin V-FITC/propidium iodide staining-based flow cytometric analysis (reference value: 0.17 %). The format is functional.
The subject of assay [10] is MV4-11. Briefly: Induction of apoptosis in human MV4-11 cells assessed as late apoptotic cell at 5 uM after 12 hrs by Annexin V-FITC/propidium iodide staining-based flow cytometric analysis (reference value: 1.28 %). The format is functional.
The subject of assay [11] is MV4-11. Briefly: Induction of apoptosis in human MV4-11 cells assessed as live cell at 5 uM after 12 hrs by Annexin V-FITC/propidium iodide staining-based flow cytometric analysis (reference value: 97.99 %). The format is functional.
Assay [12] has as its system MV4-11. As to the kind of experiment: Induction of apoptosis in human MV4-11 cells assessed as early apoptotic cell at 5 uM after 12 hrs by Annexin V-FITC/propidium iodide staining-based flow cytometric analysis (reference value: 0.56 %). Format: functional.
Assay [13] has as its system MV4-11. As to the kind of experiment: Cell cycle arrest in human MV4-11 cells assessed as accumulation at G0/G1 phase at 0.5 uM after 12 hrs by propidium iodide staining based flow cytometric analysis (reference value: 43.91%). Format: functional.
In assay [14] the test system is MV4-11. As to the kind of experiment: Cell cycle arrest in human MV4-11 cells assessed as accumulation at G2/M phase at 0.5 uM after 12 hrs by propidium iodide staining based flow cytometric analysis (reference value: 18.19%). Format: functional.
Assay [15] deals with MV4-11. Briefly: Cell cycle arrest in human MV4-11 cells assessed as accumulation at S phase at 0.5 uM after 12 hrs by propidium iodide staining based flow cytometric analysis (reference value: 38.62%). The format is functional.
Assay [16] deals with MV4-11. As to the kind of experiment: Cell cycle arrest in human MV4-11 cells assessed as accumulation at G0/G1 phase at 5 uM after 12 hrs by propidium iodide staining based flow cytometric analysis (reference value: 43.91%). Format: functional.
For assay [17], the system named is MV4-11. As to the kind of experiment: Cell cycle arrest in human MV4-11 cells assessed as accumulation at G2/M phase at 5 uM after 12 hrs by propidium iodide staining based flow cytometric analysis (reference value: 18.19%). Format: functional.
Assay [18] has as its system MV4-11. Briefly: Cell cycle arrest in human MV4-11 cells assessed as accumulation at S phase at 5 uM after 12 hrs by propidium iodide staining based flow cytometric analysis (reference value: 38.62%). The format is functional.
Assay [19] has as its target T1, Bromodomain-containing protein 4. Briefly: Inhibition of BRD4 in human MV4-11 cells assessed as reduction in c-Myc expression level after 4 hrs by Western blot analysis. Format: cell-based. The essentials: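 Log-phase MV-4-11 cells (IMDM, 10% FBS, 1% penicillin–streptomycin, 37 °C) were treated with compound for 4 h, then lysed at 4 °C and protein quantified. Lysates were run on SDS-PAGE (10% separating, 4% stacking gel) and transferred to PVDF. Membranes were blocked 2 h in 5% non-fat milk/TBST at room temperature, probed for c-Myc, and band intensity quantified from three independent experiments.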
In general terms: In western blotting, separated proteins are transferred to a membrane and probed.

The structures appear in SMILES notation.

As usually defined, the IC50 is the midpoint of a concentration-inhibition curve. As to `COc1ccc2c(c1)C(c1ccc(Cl)cc1)=NC(CC(=O)N1CCOCC1)c1sc(=O)n(C)c1-2` (configuration not stated), the half-maximal inhibitory concentration (IC50) came out at 480 nM in assay [1], 940 nM in the assay with MV4-11 [2] and 7620 nM in the assay with HL-60.
Consider `COc1ccc2c(c1)C(c1ccc(Cl)cc1)=NC(CC(=O)O)c1sc(=O)n(C)c1-2` (configuration not stated), for which the IC50 came to 870 nM in [1] and 2860 nM with MV4-11 [2].
Turning to `COc1ccc2c(c1)C(c1ccc(Cl)cc1)=NC(CC(=O)Nc1ccc(O)cc1)c1sc(=O)n(C)c1-2` (configuration not stated), the IC50 in assay [1] worked out at 510 nM; with MV4-11 [2], 1060 nM; in the assay with HL-60, 9050 nM.
Take `COc1ccc2c(c1)C(c1ccc(Cl)cc1)=NC(CC(=O)NC1CCCC1)c1sc(=O)n(C)c1-2` (configuration not stated): the Activity in the assay on MV4-11 [3] is 0.35%; in the assay on MV4-11 [4], “Dose-dependent effect”; with MV4-11 [5], “Dose-dependent effect”; in the assay with MV4-11 [6], 5.93%; in the assay with MV4-11 [7], 87.61%; with MV4-11 [8], 6.1%. In addition, the Activity in the assay on MV4-11 [9] came to 0.42%; in the assay on MV4-11 [10] it was 42.85%; in the assay with MV4-11 [11], 26.76%; in the assay on MV4-11 [12], 29.97%; with MV4-11 [13], 50.67%; in the assay with MV4-11 [14], 17.93%. In addition, the Activity in the assay with MV4-11 [15] is on record as 31.2%; in the assay with MV4-11 [16], 70.68%; in the assay with MV4-11 [17] it was 14.11%; in the assay with MV4-11 [18], 15.23%. For the same compound, the 50% inhibitory concentration (IC50) in assay [1] is 110 nM; with MV4-11 [2], 420 nM; in the assay on HL-60, 5520 nM. In addition, the inhibition entry in assay [19] is “Dose-dependent effect”.
As for `CCCCNC(=O)CC1N=C(c2ccc(Cl)cc2)c2cc(OC)ccc2-c2c1sc(=O)n2C` (configuration not stated), the IC50 in [1] was 1020 nM; with MV4-11 [2] it was 3480 nM.
In the case of `COc1ccc2c(c1)C(c1ccc(Cl)cc1)=NC(CC(=O)NC(C)(C)C)c1sc(=O)n(C)c1-2` (configuration not stated), the figures for the IC50 (in assay [1]; with MV4-11 [2]; with HL-60) were 160 nM, 640 nM and 5410 nM, respectively.
For `COc1ccc2c(c1)C(c1ccc(Cl)cc1)=NC(CC(=O)Nc1ccc(F)cc1)c1sc(=O)n(C)c1-2` (configuration not stated) the same measures were 680 nM, 1440 nM and 12400 nM.
On the same counts, the results for `COc1ccc2c(c1)C(c1ccc(Cl)cc1)=NC(CC(=O)N1CCCC1)c1sc(=O)n(C)c1-2` (configuration not stated) are 540 nM, 1120 nM and 10400 nM.
For the compound `CCNC(=O)C[C@@H]1N=C(c2ccc(Cl)cc2)c2cc(OC)ccc2-n2c(C)nnc21` [MOLIBRESIB], the concentration for half-maximal inhibition (IC50) with MV4-11 [2] worked out at 1230 nM.
For the compound `CCNC(=O)CC1N=C(c2ccc(Cl)cc2)c2cc(OC)ccc2-c2c1sc(=O)n2C` (configuration not stated), the results for the concentration for half-maximal inhibition (IC50) (in [1]; in the assay with MV4-11 [2]; with HL-60) were 740 nM, 1780 nM and 12800 nM, respectively.
Consider `CCOC(=O)CC1N=C(c2ccc(Cl)cc2)c2cc(OC)ccc2-c2c1sc(=O)n2C` (configuration not stated), for which the results for the IC50 (in assay [1]; in the assay with MV4-11 [2]; with HL-60) were 420 nM, 880 nM and 6210 nM, respectively.
On to `COc1ccc2c(c1)C(c1ccc(Cl)cc1)=NC(CC(=O)NC1CC1)c1sc(=O)n(C)c1-2` (configuration not stated), for which the IC50 in [1] is 140 nM; in the assay with MV4-11 [2], 510 nM; in the assay on HL-60 it was 4560 nM.
On the same counts, the results for `COc1ccc2c(c1)C(c1ccc(Cl)cc1)=NC(CC(=O)Nc1ccccc1)c1sc(=O)n(C)c1-2` (configuration not stated) are 200 nM, 670 nM and 7740 nM.
As to `CCOC(=O)CC1OC(c2ccc(Cl)cc2)c2cc(OC)ccc2-c2c1sc(=O)n2C` (configuration not stated), the values for the IC50 (in assay [1]; with MV4-11 [2]; in the assay with HL-60) were 480 nM, 920 nM and 5440 nM, respectively.
For `C#CCNC(=O)CC1N=C(c2ccc(Cl)cc2)c2cc(OC)ccc2-c2c1sc(=O)n2C` (configuration not stated) the same measures were 210 nM, 700 nM and 8460 nM.
In the case of `Cc1sc2c(c1C)C(c1ccc(Cl)cc1)=N[C@@H](CC(=O)OC(C)(C)C)c1nnc(C)n1-2`, the Activity in the assay with MV4-11 [3] is 0.06%; in the assay with MV4-11 [4] it was “Dose-dependent effect”; in the assay with MV4-11 [6], 9.14%; in the assay with MV4-11 [7], 85.57%; with MV4-11 [8] it was 5.23%; in the assay on MV4-11 [9], 0.24%. Also, the Activity with MV4-11 [10] was determined as 59.31%; with MV4-11 [11], 9.58%; with MV4-11 [12] it was 30.87%; in the assay on MV4-11 [13], 57.35%; in the assay with MV4-11 [14], 14.56%; with MV4-11 [15] it was 28.09%. In addition, the Activity with MV4-11 [16] is listed as 83.64%; in the assay on MV4-11 [17] it was 13.01%; with MV4-11 [18], 3.35%. In addition, in the assay with HL-60, the half-maximal inhibitory concentration (IC50) was 3460 nM.
For `COc1ccc2c(c1)C(c1ccc(Cl)cc1)=NC(CC(=O)N1CCCCC1)c1sc(=O)n(C)c1-2` (configuration not stated), the half-inhibitory concentration (IC50) in [1] was found to be 430 nM; in the assay with MV4-11 [2], 910 nM; with HL-60, 8690 nM.
